# Measured values: ChEMBL document CHEMBL1133614, “Novel radiotracers for imaging the serotonin transporter by positron emission tomography: synthesis, radiosynthesis, and in vitro and ex vivo evaluation of (11)C-labeled 2-(phenylthio)araalkylamines” (J Med Chem, 2000)
# System: not listed separately
# Experiment: Half-life of washout rate of radioactivity from the cerebellum.
# Format: ADME, tissue-based
# Conditions: not given
# Procedure, shortened: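 Rats received the 11C tracer by tail vein (3-30 MBq, 350-450 ng, buffered saline), 3 per time point. Cerebellar radioactivity (%ID/g) was followed over time after injection, and the half-life of its washout was derived from that time course.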
row,T1/2,SMILES
1,18.8 min,COc1ccc(Sc2ccccc2CN(C)C)c(N)c1

# System: not listed separately
# Experiment: Log P at pH 7.4
# Format: physicochemical
# Conditions: buffer, read-out: logD
# Procedure, shortened: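 Partition of the radiolabelled compound between 1-octanol and 0.02 M phosphate buffer at pH 7.4.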
row,logD,SMILES
1,2.83,COc1ccc(Sc2ccccc2CN(C)C)c(N)c1

# Species on record: Rattus norvegicus
# Experiment: Biodistribution of radioactivity in rat thalamus upon Tail-Vein injection of [11C]-labeled compound after 15 min
# Format: ADME, organism-based
# Conditions: in vivo, iv, 0.25 h
row,ID/g,SMILES
1,1.13%,COc1ccc(Sc2ccccc2CN(C)C)c(N)c1

# Species on record: Rattus norvegicus
# Experiment: Biodistribution of radioactivity in rat thalamus upon Tail-Vein injection of [11C]-labeled compound after 30 min
# Format: ADME, organism-based
# Conditions: in vivo, iv, 0.5 h
row,ID/g,SMILES
1,0.83%,COc1ccc(Sc2ccccc2CN(C)C)c(N)c1

# Species on record: Rattus norvegicus
# Experiment: Biodistribution of radioactivity in rat thalamus upon Tail-Vein injection of [11C]-labeled compound after 45 min
# Format: ADME, organism-based
# Conditions: in vivo, iv, 0.75 h
row,ID/g,SMILES
1,0.71%,COc1ccc(Sc2ccccc2CN(C)C)c(N)c1

# Species on record: Rattus norvegicus
# Experiment: Biodistribution of radioactivity in rat blood upon Tail-Vein injection of [11C]-labeled compound after 15 min
# Format: ADME, organism-based
# Conditions: in vivo, iv, 0.25 h
row,ID/g,SMILES
1,0.17%,COc1ccc(Sc2ccccc2CN(C)C)c(N)c1

# Species on record: Rattus norvegicus
# Experiment: Biodistribution of radioactivity in rat blood upon Tail-Vein injection of [11C]-labeled compound after 30 min
# Format: ADME, organism-based
# Conditions: in vivo, iv, 0.5 h
row,ID/g,SMILES
1,0.13%,COc1ccc(Sc2ccccc2CN(C)C)c(N)c1

# Species on record: Rattus norvegicus
# Experiment: Biodistribution of radioactivity in rat blood upon Tail-Vein injection of [11C]-labeled compound after 45 min
# Format: ADME, organism-based
# Conditions: in vivo, iv, 0.75 h
row,ID/g,SMILES
1,0.1%,COc1ccc(Sc2ccccc2CN(C)C)c(N)c1

# Species on record: Rattus norvegicus
# Experiment: Biodistribution of radioactivity in rat blood upon Tail-Vein injection of [11C]-labeled compound after 5 min
# Format: ADME, organism-based
# Conditions: in vivo, iv
row,ID/g,SMILES
1,0.3%,COc1ccc(Sc2ccccc2CN(C)C)c(N)c1

# Species on record: Rattus norvegicus
# Experiment: Biodistribution of radioactivity in rat blood upon Tail-Vein injection of [11C]-labeled compound after 60 min
# Format: ADME, organism-based
# Conditions: in vivo, iv, 1 h
row,ID/g,SMILES
1,0.07%,COc1ccc(Sc2ccccc2CN(C)C)c(N)c1

# Species on record: Rattus norvegicus
# Experiment: Biodistribution of radioactivity in rat cerebellum upon Tail-Vein injection of [11C]-labeled compound after 15 min
# Format: ADME, organism-based
# Conditions: in vivo, iv, 0.25 h
row,ID/g,SMILES
1,0.52%,COc1ccc(Sc2ccccc2CN(C)C)c(N)c1

# Species on record: Rattus norvegicus
# Experiment: Biodistribution of radioactivity in rat cerebellum upon Tail-Vein injection of [11C]-labeled compound after 30 min
# Format: ADME, organism-based
# Conditions: in vivo, iv, 0.5 h
row,ID/g,SMILES
1,0.27%,COc1ccc(Sc2ccccc2CN(C)C)c(N)c1

# Species on record: Rattus norvegicus
# Experiment: Biodistribution of radioactivity in rat cerebellum upon Tail-Vein injection of [11C]-labeled compound after 45 min
# Format: ADME, organism-based
# Conditions: in vivo, iv, 0.75 h
row,ID/g,SMILES
1,0.2%,COc1ccc(Sc2ccccc2CN(C)C)c(N)c1

# Species on record: Rattus norvegicus
# Experiment: Biodistribution of radioactivity in rat cerebellum upon Tail-Vein injection of [11C]-labeled compound after 5 min
# Format: ADME, organism-based
# Conditions: in vivo, iv
row,ID/g,SMILES
1,0.8%,COc1ccc(Sc2ccccc2CN(C)C)c(N)c1

# Species on record: Rattus norvegicus
# Experiment: Biodistribution of radioactivity in rat cerebellum upon Tail-Vein injection of [11C]-labeled compound after 60 min
# Format: ADME, organism-based
# Conditions: in vivo, iv, 1 h
row,ID/g,SMILES
1,0.1%,COc1ccc(Sc2ccccc2CN(C)C)c(N)c1

# Species on record: Rattus norvegicus
# Experiment: Biodistribution of radioactivity in rat cortex upon Tail-Vein injection of [11C]-labeled compound after 15 min
# Format: ADME, organism-based
# Conditions: in vivo, iv, 0.25 h
row,ID/g,SMILES
1,1.11%,COc1ccc(Sc2ccccc2CN(C)C)c(N)c1

# Species on record: Rattus norvegicus
# Experiment: Biodistribution of radioactivity in rat cortex upon Tail-Vein injection of [11C]-labeled compound after 30 min
# Format: ADME, organism-based
# Conditions: in vivo, iv, 0.5 h
row,ID/g,SMILES
1,0.7%,COc1ccc(Sc2ccccc2CN(C)C)c(N)c1

# Species on record: Rattus norvegicus
# Experiment: Biodistribution of radioactivity in rat cortex upon Tail-Vein injection of [11C]-labeled compound after 45 min
# Format: ADME, organism-based
# Conditions: in vivo, iv, 0.75 h
row,ID/g,SMILES
1,0.54%,COc1ccc(Sc2ccccc2CN(C)C)c(N)c1

# Species on record: Rattus norvegicus
# Experiment: Biodistribution of radioactivity in rat thalamus upon Tail-Vein injection of [11C]-labeled compound after 5 min
# Format: ADME, organism-based
# Conditions: in vivo, iv
row,ID/g,SMILES
1,1.12%,COc1ccc(Sc2ccccc2CN(C)C)c(N)c1

# Species on record: Rattus norvegicus
# Experiment: Biodistribution of radioactivity in rat cortex upon Tail-Vein injection of [11C]-labeled compound after 5 min
# Format: ADME, organism-based
# Conditions: in vivo, iv
row,ID/g,SMILES
1,1.37%,COc1ccc(Sc2ccccc2CN(C)C)c(N)c1

# Species on record: Rattus norvegicus
# Experiment: Biodistribution of radioactivity in rat cortex upon Tail-Vein injection of [11C]-labeled compound after 60 min
# Format: ADME, organism-based
# Conditions: in vivo, iv, 1 h
row,ID/g,SMILES
1,0.36%,COc1ccc(Sc2ccccc2CN(C)C)c(N)c1

# Species on record: Rattus norvegicus
# Experiment: Biodistribution of radioactivity in rat hippocampus upon Tail-Vein injection of [11C]-labeled compound after 15 min
# Format: ADME, organism-based
# Conditions: in vivo, iv, 0.25 h
row,ID/g,SMILES
1,0.98%,COc1ccc(Sc2ccccc2CN(C)C)c(N)c1

# Species on record: Rattus norvegicus
# Experiment: Biodistribution of radioactivity in rat hippocampus upon Tail-Vein injection of [11C]-labeled compound after 30 min
# Format: ADME, organism-based
# Conditions: in vivo, iv, 0.5 h
row,ID/g,SMILES
1,0.74%,COc1ccc(Sc2ccccc2CN(C)C)c(N)c1

# Species on record: Rattus norvegicus
# Experiment: Biodistribution of radioactivity in rat hippocampus upon Tail-Vein injection of [11C]-labeled compound after 45 min
# Format: ADME, organism-based
# Conditions: in vivo, iv, 0.75 h
row,ID/g,SMILES
1,0.56%,COc1ccc(Sc2ccccc2CN(C)C)c(N)c1

# Species on record: Rattus norvegicus
# Experiment: Biodistribution of radioactivity in rat hippocampus upon Tail-Vein injection of [11C]-labeled compound after 5 min
# Format: ADME, organism-based
# Conditions: in vivo, iv
row,ID/g,SMILES
1,1.09%,COc1ccc(Sc2ccccc2CN(C)C)c(N)c1

# Species on record: Rattus norvegicus
# Experiment: Biodistribution of radioactivity in rat hippocampus upon Tail-Vein injection of [11C]-labeled compound after 60 min
# Format: ADME, organism-based
# Conditions: in vivo, iv, 1 h
row,ID/g,SMILES
1,0.38%,COc1ccc(Sc2ccccc2CN(C)C)c(N)c1

# Species on record: Rattus norvegicus
# Experiment: Biodistribution of radioactivity in rat hypothalamus upon Tail-Vein injection of [11C]-labeled compound after 15 min
# Format: ADME, organism-based
# Conditions: in vivo, iv, 0.25 h
row,ID/g,SMILES
1,1.31%,COc1ccc(Sc2ccccc2CN(C)C)c(N)c1

# Species on record: Rattus norvegicus
# Experiment: Biodistribution of radioactivity in rat hypothalamus upon Tail-Vein injection of [11C]-labeled compound after 30 min
# Format: ADME, organism-based
# Conditions: in vivo, iv, 0.5 h
row,ID/g,SMILES
1,1.08%,COc1ccc(Sc2ccccc2CN(C)C)c(N)c1

# Species on record: Rattus norvegicus
# Experiment: Biodistribution of radioactivity in rat hypothalamus upon Tail-Vein injection of [11C]-labeled compound after 45 min
# Format: ADME, organism-based
# Conditions: in vivo, iv, 0.75 h
row,ID/g,SMILES
1,0.89%,COc1ccc(Sc2ccccc2CN(C)C)c(N)c1

# Species on record: Rattus norvegicus
# Experiment: Biodistribution of radioactivity in rat hypothalamus upon Tail-Vein injection of [11C]-labeled compound after 5 min
# Format: ADME, organism-based
# Conditions: in vivo, iv
row,ID/g,SMILES
1,1.22%,COc1ccc(Sc2ccccc2CN(C)C)c(N)c1

# Species on record: Rattus norvegicus
# Experiment: Biodistribution of radioactivity in rat hypothalamus upon Tail-Vein injection of [11C]-labeled compound after 60 min
# Format: ADME, organism-based
# Conditions: in vivo, iv, 1 h
row,ID/g,SMILES
1,0.63%,COc1ccc(Sc2ccccc2CN(C)C)c(N)c1

# Species on record: Rattus norvegicus
# Experiment: Biodistribution of radioactivity in rat striatum upon Tail-Vein injection of [11C]-labeled compound after 15 min
# Format: ADME, organism-based
# Conditions: in vivo, iv, 0.25 h
row,ID/g,SMILES
1,1.07%,COc1ccc(Sc2ccccc2CN(C)C)c(N)c1

# Species on record: Rattus norvegicus
# Experiment: Biodistribution of radioactivity in rat striatum upon Tail-Vein injection of [11C]-labeled compound after 30 min
# Format: ADME, organism-based
# Conditions: in vivo, iv, 0.5 h
row,ID/g,SMILES
1,0.76%,COc1ccc(Sc2ccccc2CN(C)C)c(N)c1

# Species on record: Rattus norvegicus
# Experiment: Biodistribution of radioactivity in rat striatum upon Tail-Vein injection of [11C]-labeled compound after 45 min
# Format: ADME, organism-based
# Conditions: in vivo, iv, 0.75 h
row,ID/g,SMILES
1,0.58%,COc1ccc(Sc2ccccc2CN(C)C)c(N)c1

# Species on record: Rattus norvegicus
# Experiment: Biodistribution of radioactivity in rat striatum upon Tail-Vein injection of [11C]-labeled compound after 5 min
# Format: ADME, organism-based
# Conditions: in vivo, iv
row,ID/g,SMILES
1,1.19%,COc1ccc(Sc2ccccc2CN(C)C)c(N)c1

# Species on record: Rattus norvegicus
# Experiment: Biodistribution of radioactivity in rat striatum upon Tail-Vein injection of [11C]-labeled compound after 60 min
# Format: ADME, organism-based
# Conditions: in vivo, iv, 1 h
row,ID/g,SMILES
1,0.38%,COc1ccc(Sc2ccccc2CN(C)C)c(N)c1

# Molecular target: Sodium-dependent noradrenaline transporter (Homo sapiens, UniProt P23975)
# Experiment: In vitro binding affinity on cloned Norepinephrine transporter
# Conditions: not given
# Procedure, shortened: (§1)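 Competition binding in triplicate on membranes from cloned human transporters. Buffer 50 mM Tris-Cl pH 7.4 with 150 mM NaCl/5 mM KCl (SERT, NET) or 100 mM NaCl (DAT). Incubated 40 min at 37 °C, then filtered on PEI-soaked GF/B filters. Nonspecific binding set with duloxetine 1 µM (SERT), desipramine 10 µM (NET) or nomifensine 10 µM (DAT). IC50 from nonlinear fit; Ki by Cheng-Prusoff.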
# Sodium-dependent noradrenaline transporter, sequence (P23975 whole entry): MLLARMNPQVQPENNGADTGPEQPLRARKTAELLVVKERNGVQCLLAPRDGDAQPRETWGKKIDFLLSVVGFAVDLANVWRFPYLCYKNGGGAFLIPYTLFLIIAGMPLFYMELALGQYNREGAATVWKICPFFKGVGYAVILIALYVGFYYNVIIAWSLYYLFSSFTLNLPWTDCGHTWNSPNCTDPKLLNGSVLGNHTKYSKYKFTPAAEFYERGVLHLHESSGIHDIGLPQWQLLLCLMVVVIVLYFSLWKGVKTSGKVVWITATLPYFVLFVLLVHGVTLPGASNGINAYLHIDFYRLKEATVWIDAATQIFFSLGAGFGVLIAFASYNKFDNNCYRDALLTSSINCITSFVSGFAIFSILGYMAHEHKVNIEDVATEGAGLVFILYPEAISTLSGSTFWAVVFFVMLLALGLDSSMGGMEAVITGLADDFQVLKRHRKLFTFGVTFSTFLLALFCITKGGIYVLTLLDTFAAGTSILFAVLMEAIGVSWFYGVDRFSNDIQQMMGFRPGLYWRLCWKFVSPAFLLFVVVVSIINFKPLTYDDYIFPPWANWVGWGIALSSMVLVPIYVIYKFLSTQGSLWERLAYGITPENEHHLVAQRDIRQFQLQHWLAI
row,Ki,SMILES
1,1990 nM,COc1ccc(Sc2ccccc2CN(C)C)c(N)c1

# Molecular target: Sodium-dependent serotonin transporter (Homo sapiens, UniProt P31645)
# Experiment: In vitro binding affinity on cloned Serotonin transporter
# Conditions: not given
# Procedure, shortened: as §1, with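 “transporters. Radioligands: SERT [3H]paroxetine 0.2 nM with 10.3 µg protein, NET [3H]nisoxetine 1.0 nM with 16.9 µg, DAT [3H]WIN 35,428 1.0 nM with 6.2 µg.” for “transporters.”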
# Sodium-dependent serotonin transporter, sequence (P31645 whole entry): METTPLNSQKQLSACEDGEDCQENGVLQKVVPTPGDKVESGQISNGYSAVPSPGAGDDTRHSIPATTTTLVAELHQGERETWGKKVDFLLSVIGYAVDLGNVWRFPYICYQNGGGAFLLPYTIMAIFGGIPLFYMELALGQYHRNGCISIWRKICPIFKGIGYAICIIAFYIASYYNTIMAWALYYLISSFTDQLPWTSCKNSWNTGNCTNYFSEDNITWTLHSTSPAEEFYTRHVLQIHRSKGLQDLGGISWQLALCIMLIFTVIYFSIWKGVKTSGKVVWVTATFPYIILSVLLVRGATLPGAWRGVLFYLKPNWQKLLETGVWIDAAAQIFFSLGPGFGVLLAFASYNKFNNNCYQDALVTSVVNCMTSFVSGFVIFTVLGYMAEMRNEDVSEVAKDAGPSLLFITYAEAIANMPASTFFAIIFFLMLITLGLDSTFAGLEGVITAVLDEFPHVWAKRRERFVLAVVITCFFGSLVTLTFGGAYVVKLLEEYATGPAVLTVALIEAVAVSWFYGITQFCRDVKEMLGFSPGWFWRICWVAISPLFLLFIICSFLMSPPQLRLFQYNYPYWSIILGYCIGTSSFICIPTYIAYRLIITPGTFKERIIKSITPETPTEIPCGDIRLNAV
row,Ki,SMILES
1,1.89 nM,COc1ccc(Sc2ccccc2CN(C)C)c(N)c1

# Species on record: Rattus norvegicus
# Experiment: Biodistribution of radioactivity in rat thalamus upon Tail-Vein injection of [11C]-labeled compound after 60 min
# Format: ADME, organism-based
# Conditions: in vivo, iv, 1 h
row,ID/g,SMILES
1,0.48%,COc1ccc(Sc2ccccc2CN(C)C)c(N)c1

# Molecular target: Sodium-dependent dopamine transporter (Homo sapiens, UniProt Q01959)
# Experiment: In vitro binding affinity on cloned Dopamine transporter
# Conditions: not given
# Procedure, shortened: as §1, with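 “transporters. Radioligands: SERT [3H]paroxetine 0.2 nM with 10.3 µg protein, NET [3H]nisoxetine 1.0 nM with 16.9 µg, DAT [3H]WIN 35,428 1.0 nM with 6.2 µg.” for “transporters.”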
# Sodium-dependent dopamine transporter, sequence (Q01959 whole entry): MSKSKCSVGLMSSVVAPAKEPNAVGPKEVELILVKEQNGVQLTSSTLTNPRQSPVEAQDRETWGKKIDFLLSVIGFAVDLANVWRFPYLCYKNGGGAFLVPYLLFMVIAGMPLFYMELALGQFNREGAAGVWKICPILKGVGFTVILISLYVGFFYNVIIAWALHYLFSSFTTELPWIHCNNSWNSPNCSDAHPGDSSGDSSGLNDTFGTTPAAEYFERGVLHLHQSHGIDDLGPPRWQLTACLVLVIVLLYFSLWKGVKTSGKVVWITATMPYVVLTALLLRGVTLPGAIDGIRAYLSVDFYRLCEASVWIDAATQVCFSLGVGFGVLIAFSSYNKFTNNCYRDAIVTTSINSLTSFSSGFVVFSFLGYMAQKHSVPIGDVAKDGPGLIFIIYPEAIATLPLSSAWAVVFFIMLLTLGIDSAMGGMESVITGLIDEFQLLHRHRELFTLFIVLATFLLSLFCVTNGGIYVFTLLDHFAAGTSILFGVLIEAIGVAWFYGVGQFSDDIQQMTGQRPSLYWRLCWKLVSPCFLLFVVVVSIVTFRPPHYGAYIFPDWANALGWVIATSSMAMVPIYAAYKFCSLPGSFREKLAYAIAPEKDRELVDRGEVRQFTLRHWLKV
row,Ki,SMILES
1,2650 nM,COc1ccc(Sc2ccccc2CN(C)C)c(N)c1
